In brackets after ≈: the same amount, converted by molar mass.
Assays:
Format in all cases: functional
[1] = system: Haemophilus influenzae; assay: Antibacterial activity against Haemophilus influenzae type b ATCC 49247 incubated for 24 hrs by M7-A9 microdilution method; details: type b ATCC 49247, 24 h
In short: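 CLSI M7-A9 broth microdilution against H. influenzae ATCC 49247. Compounds held as 2 mg/mL DMSO stocks, diluted 2-fold in Mueller–Hinton broth across 50 to 0.1 μg/mL. Wells received inoculum standardized to 0.5 McFarland and were run in triplicate. After 24 h at 37 °C, MIC taken as the lowest concentration preventing visible turbidity. Ciprofloxacin served as positive control.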

[2] = system: Haemophilus influenzae; assay: Bactericidal activity against Haemophilus influenzae type b ATCC 49247 incubated for 24 hrs followed by transferring to freshly prepared broth medium and measured after 24 hrs by M7-A9 microdilution method; details: type b ATCC 49247, 24 h
[3] = system: Haemophilus influenzae; assay: Ratio of MBC to MIC for Haemophilus influenzae type b ATCC 49247 by M7-A9 microdilution method

SMILES | MIC [1] [µg/mL] | MBC [2] [µg/mL] | Ratio [3]
C[C@H]1[C@H](C)CC[C@]2(C(=O)O)CC[C@]3(C(=O)O)C(=CC[C@@H]4[C@@]5(C)CC[C@H](O)C(C)(C)[C@@H]5CC[C@]43C)[C@H]12 | 25 (≈ 51.4 µM) | > 50 | >2
CC(O)c1coc2c(=O)n3c(cc12)-c1[nH]c2ccccc2c1CC3 (centres undefined) | 25 (≈ 78 µM) | 50 (≈ 156 µM) | 2
COC(OC)[C@H]1[C@@H]2C[C@H]3c4[nH]c5ccccc5c4CCN3C(=O)C2=CO[C@@H]1C | 50 (≈ 131 µM) | > 50 | >1
C[C@@H]1CC[C@]2(C(=O)O)CC[C@]3(C)C(=CC[C@@H]4[C@@]5(C)CC[C@H](O)C(C)(C)[C@@H]5CC[C@]43C)[C@@H]2[C@]1(C)O [POMOLIC ACID] | 18.8 (≈ 39.8 µM) | 50 (≈ 106 µM) | 2.7
C[C@@H]1CC[C@]2(C(=O)O)CC[C@]3(C)C(=CC[C@@H]4[C@@]5(C)CC[C@@H]6OC([C@H]7[C@@H]8C[C@H]9c%10[nH]c%11ccccc%11c%10CCN9C(=O)C8=CO[C@@H]7C)OC[C@]6(CO)[C@@H]5CC[C@]43C)[C@@H]2[C@]1(C)O (some centres undefined) | 25 (≈ 30.4 µM) | 50 (≈ 60.7 µM) | 2
C/C=C(/C=O)c1cc2n(c(=O)c1O)CCc1c-2[nH]c2ccccc12 | 50 (≈ 156 µM) | > 50 | >1

Further molecules by falling MIC [1], results first:

MIC [1] [µg/mL] | SMILES | MBC [2] [µg/mL] | Ratio [3]
18.8 (≈ 38.8 µM) | C[C@H]1[C@H](C)CC[C@]2(C(=O)O)CC[C@]3(C(=O)O)C(=CC[C@@H]4[C@@]5(C)CCC(=O)C(C)(C)[C@@H]5CC[C@]43C)[C@H]12 | 50 (≈ 103 µM) | 2.7
18.8 (≈ 38.5 µM) | CC1(C)CC[C@]2(C(=O)O)CC[C@]3(C)C(=CC[C@@H]4[C@@]5(C)CC[C@H](O)[C@@](C)(CO)[C@@H]5[C@H](O)C[C@]43C)[C@@H]2C1 | 50 (≈ 102 µM) | 2.7
18.8 (≈ 37.2 µM) | CC1(C)CC[C@]2(C(=O)O)CC[C@]3(C)C(=CC[C@@H]4[C@@]5(C)CC[C@H](O)[C@@](C)(CO)[C@@H]5[C@H](O)C[C@]43C)[C@@H]2[C@@H]1O | 50 (≈ 99.1 µM) | 2.7
4.7 (≈ 14 µM) | C/C=C1/COC(=O)[C@H]2C(=O)N3CCc4c([nH]c5ccccc45)[C@@H]3C[C@@H]12 | 12.5 (≈ 37.2 µM) | 2.7
4.7 (≈ 13.9 µM) | C/C=C1/CO[C@H](O)[C@H]2C(=O)N3CCc4c([nH]c5ccccc45)[C@@H]3C[C@@H]12 | 12.5 (≈ 36.9 µM) | 2.7
3.1 (≈ 9.22 µM) | C[C@H]1OC=C2C(=O)N3CCc4c([nH]c5ccccc45)[C@@H]3C[C@H]2[C@@H]1C=O | 12.5 (≈ 37.2 µM) | 4
1.6 (≈ 4.83 µM) | O=C(O)c1cn(C2CC2)c2cc(N3CCNCC3)c(F)cc2c1=O [CIPROFLOXACIN] | 1.6 (≈ 4.83 µM) | 1

Source: ChEMBL document CHEMBL4414555, “Constituents from Nauclea latifolia with Anti-Haemophilus influenzae Type b Inhibitory Activities” (2019)
